{"source": "ChEMBL document CHEMBL4732226", "about": "“Discovery of a potent G-protein-coupled receptor 119 agonist for the treatment of type 2 diabetes” (Bioorg Med Chem, 2021)", "key": {"[1]": {"assay": "Toxicity in male Wistar rat assessed as glucose level at 200 mg/kg, po after 28 days (reference value: 89.02 +/- 13.41 mg/dl)", "assay_type": "organism-based", "settings": "in vivo, 672 h, time 28 day"}, "[2]": {"assay": "Toxicity in male Wistar rat assessed as ratio of spleen to body weight at 100 mg/kg, po after 28 days (reference value: 0.206 +/- 0.026)", "assay_type": "organism-based", "settings": "in vivo, 672 h, time 28 day"}, "[3]": {"assay": "Toxicity in female Wistar rat assessed as creatinine level at 100 mg/kg, po after 28 days (reference value: 0.6 +/- 0.04 mg/dl)", "assay_type": "organism-based", "settings": "in vivo, 672 h, time 28 day"}, "[4]": {"assay": "Toxicity in male Wistar rat assessed as creatinine level at 400 mg/kg, po after 28 days (reference value: 0.61 +/- 0.04 mg/dl)", "assay_type": "organism-based", "settings": "in vivo, 672 h, time 28 day"}, "[5]": {"assay": "Toxicity in male Wistar rat assessed as ratio of brain to body weight at 200 mg/kg, po after 28 days (reference value: 0.766 +/- 0.038)", "assay_type": "organism-based", "settings": "in vivo, 672 h, time 28 day"}, "[6]": {"assay": "Toxicity in female Wistar rat assessed as ratio of kidney to body weight at 100 mg/kg, po after 28 days (reference value: 0.801 +/- 0.071)", "assay_type": "organism-based", "settings": "in vivo, 672 h, time 28 day"}, "[7]": {"assay": "Toxicity in female Wistar rat assessed as change in survival at 100 to 400 mg/kg, po after 28 days", "assay_type": "organism-based", "settings": "in vivo, 672 h, dose 100-400 mg/kg, time 28 day", "outline": "(§1)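 Repeated-dose oral toxicity by gavage in Wistar rats, 10 males and 10 females per group, given 100, 200 or 400 mg/kg once daily for 28 days. Endpoints were clinical signs, mortality, neurobehaviour, food intake, ophthalmic examination and body weight. Animals were sacrificed on day 29 for blood biochemistry, organ-to-body weight ratios and histopathology.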"}, "[8]": {"assay": "Toxicity in male Wistar rat assessed as albumin level at 400 mg/kg, po after 28 days (reference value: 3.56 +/- 0.08 g.dl)", "assay_type": "organism-based", "settings": "in vivo, 672 h, time 28 day"}, "[9]": {"assay": "Toxicity in female Wistar rat assessed as ratio of adrenals to body weight at 200 mg/kg, po after 28 days (reference value: 0.045 +/- 0.007)", "assay_type": "organism-based", "settings": "in vivo, 672 h, time 28 day"}, "[10]": {"assay": "Toxicity in male Wistar rat assessed as creatinine level at 100 mg/kg, po after 28 days (reference value: 0.61 +/- 0.04 mg/dl)", "assay_type": "organism-based", "settings": "in vivo, 672 h, time 28 day"}, "[11]": {"assay": "Toxicity in female Wistar rat assessed as glucose level at 100 mg/kg, po after 28 days (reference value: 78.4 +/- 8.36 mg/dl)", "assay_type": "organism-based", "settings": "in vivo, 672 h, time 28 day"}, "Rattus norvegicus": {"tested_on": "Rattus norvegicus", "assay": "Antidiabetic activity in Sprague-Dawley rat assessed as reduction in HFD-induced body weigh gain at 25 to 50 mg/kg/day, po for 28 days", "assay_type": "functional, organism-based", "settings": "dose 25-50 mg/kg/day, time 28.0 day", "outline": "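Male SD rats were fed high-fat diet for 12 weeks, with a normal-chow group alongside, then split into 4 treatment groups. Oral dosing at 25 or 50 mg/kg/day for 28 days in PG450/Tween 80/0.1% Na-CMC (5:5:90). Body weight recorded daily.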"}, "[12]": {"assay": "Toxicity in female Wistar rat assessed as ophthalmic examination at 400 mg/kg, po after 28 days", "assay_type": "organism-based", "settings": "in vivo, 672 h, time 28 day", "outline": "as §1"}, "[13]": {"assay": "Toxicity in female Wistar rat assessed as ratio of liver to body weight at 100 mg/kg, po after 28 days (reference value: 3.219 +/- 0.221)", "assay_type": "organism-based", "settings": "in vivo, 672 h, time 28 day"}, "[14]": {"assay": "Toxicity in male Wistar rat assessed as ratio of heart to body weight at 400 mg/kg, po after 28 days (reference value: 0.333 +/- 0.036)", "assay_type": "organism-based", "settings": "in vivo, 672 h, time 28 day"}, "[15]": {"assay": "Toxicity in female Wistar rat assessed as glucose level at 200 mg/kg, po after 28 days (reference value: 78.4 +/- 8.36 mg/dl)", "assay_type": "organism-based", "settings": "in vivo, 672 h, time 28 day"}, "[16]": {"assay": "Toxicity in male Wistar rat assessed as albumin level at 200 mg/kg, po after 28 days (reference value: 3.56 +/- 0.08 g.dl)", "assay_type": "organism-based", "settings": "in vivo, 672 h, time 28 day"}, "[17]": {"assay": "Toxicity in female Wistar rat assessed as ratio of spleen to body weight at 100 mg/kg, po after 28 days (reference value: 0.244 +/- 0.032)", "assay_type": "organism-based", "settings": "in vivo, 672 h, time 28 day"}, "[18]": {"assay": "Toxicity in male Wistar rat assessed as ratio of liver to body weight at 200 mg/kg, po after 28 days (reference value: 3.142 +/- 0.231)", "assay_type": "organism-based", "settings": "in vivo, 672 h, time 28 day"}, "[19]": {"assay": "Toxicity in female Wistar rat assessed as ALP level at 200 mg/kg, po after 28 days (reference value: 100.14 +/- 21.98 U/L)", "assay_type": "organism-based", "settings": "in vivo, 672 h, time 28 day"}, "[20]": {"assay": "Toxicity in male Wistar rat assessed as ratio of spleen to body weight at 200 mg/kg, po after 28 days (reference value: 0.206 +/- 0.026)", "assay_type": "organism-based", "settings": "in vivo, 672 h, time 28 day"}, "[21]": {"assay": "Toxicity in female Wistar rat assessed as ALP level at 400 mg/kg, po after 28 days (reference value: 100.14 +/- 21.98 U/L)", "assay_type": "organism-based", "settings": "in vivo, 672 h, time 28 day"}, "Mus musculus": {"tested_on": "Mus musculus", "assay": "Antidiabetic activity in glucose-stimulated db/db mouse assessed as increase in GLP-1 level secretion at 50 mg/kg, po after 10 mins", "assay_type": "functional", "outline": "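Male db/db mice received a single oral dose of 50 mg/kg, followed by a glucose load. Plasma active GLP-1 measured in pg/ml at 10 min after glucose.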"}, "[22]": {"assay": "Toxicity in male Wistar rat assessed as ratio of liver to body weight at 100 mg/kg, po after 28 days (reference value: 3.142 +/- 0.231)", "assay_type": "organism-based", "settings": "in vivo, 672 h, time 28 day"}, "[23]": {"assay": "Half life in Beagle dog at 10 mg/kg, po up to 24 hrs", "assay_type": "ADME, organism-based, Canis lupus familiaris", "settings": "in vivo", "outline": "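Single oral dose at 10 mg/kg given to male Wistar rats and to Beagle dogs; bioavailability also determined in both species.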"}, "[24]": {"assay": "AUC(0 to t) in Sprague-Dawley rat at 25 mg/kg, po up to 24 hrs", "assay_type": "ADME, organism-based", "design": "route oral, dose 25 mg/kg, time <=24", "settings": "in vivo", "outline": "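Male SD rats fasted overnight, water ad libitum, fed 4 h after dosing. Single oral gavage of 25 mg/kg as a homogeneous suspension in 0.5% Tween 80 in 0.5% Na-CMC. Blood drawn into Na-heparin tubes at 0.25, 0.5, 1, 2, 4, 6, 8 and 24 h; plasma stored at -70°C. Parameters by non-compartmental analysis, with C0 taken as zero and BLQ samples set to zero.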"}, "[25]": {"assay": "Toxicity in female Wistar rat assessed as glucose level at 400 mg/kg, po after 28 days (reference value: 78.4 +/- 8.36 mg/dl)", "assay_type": "organism-based", "settings": "in vivo, 672 h, time 28 day"}, "[26]": {"assay": "Toxicity in male Wistar rat assessed as glucose level at 400 mg/kg, po after 28 days (reference value: 89.02 +/- 13.41 mg/dl)", "assay_type": "organism-based", "settings": "in vivo, 672 h, time 28 day"}, "[27]": {"assay": "Toxicity in male Wistar rat assessed as ratio of brain to body weight at 400 mg/kg, po after 28 days (reference value: 0.766 +/- 0.038)", "assay_type": "organism-based", "settings": "in vivo, 672 h, time 28 day"}, "[28]": {"assay": "Toxicity in male Wistar rat assessed as ratio of thymus to body weight at 400 mg/kg, po after 28 days (reference value: 0.148 +/- 0.023)", "assay_type": "organism-based", "settings": "in vivo, 672 h, time 28 day"}, "[29]": {"assay": "Toxicity in female Wistar rat assessed as neurobehavioral changes at 400 mg/kg, po after 28 days", "assay_type": "organism-based", "settings": "in vivo, 672 h, time 28 day", "outline": "as §1"}, "[30]": {"assay": "Toxicity in female Wistar rat assessed as ratio of liver to body weight at 400 mg/kg, po after 28 days (reference value: 3.219 +/- 0.221)", "assay_type": "organism-based", "settings": "in vivo, 672 h, time 28 day"}}, "note": "Active and inactive are the calls of the source. The rule behind the calls is not given here.", "data": [{"smiles": "Cc1c(Oc2cccc(/C=C3\\SC(=O)NC3=O)c2)ncnc1OC1CCN(C(=O)OC(C)(C)C)CC1", "values": [{"measurement": "Activity", "setting": "[1]", "value": 75.19, "unit": "mg/dL"}, {"measurement": "Ratio", "setting": "[2]", "value": 0.222}, {"measurement": "Activity", "setting": "[3]", "value": 0.63, "unit": "mg/dL"}, {"measurement": "Activity", "setting": "[4]", "value": 0.57, "unit": "mg/dL"}, {"measurement": "Ratio", "setting": "[5]", "value": 0.824}, {"measurement": "Ratio", "setting": "[6]", "value": 0.875}, {"measurement": "Activity", "setting": "[7]", "value": "Non-Toxic"}, {"measurement": "Activity", "setting": "[8]", "value": 3.54, "unit": "g/dL"}, {"measurement": "Ratio", "setting": "[9]", "value": 0.044}, {"measurement": "Activity", "setting": "[10]", "value": 0.57, "unit": "mg/dL"}, {"measurement": "Activity", "setting": "[11]", "value": 79.83, "unit": "mg/dL"}, {"measurement": "Activity", "setting": "Rattus norvegicus", "value": "inactive"}, {"measurement": "Activity", "setting": "[12]", "value": "Non-Toxic"}, {"measurement": "Ratio", "setting": "[13]", "value": 3.243}, {"measurement": "Ratio", "setting": "[14]", "value": 0.338}, {"measurement": "Activity", "setting": "[15]", "value": 82.1, "unit": "mg/dL"}, {"measurement": "Activity", "setting": "[16]", "value": 3.61, "unit": "g/dL"}, {"measurement": "Ratio", "setting": "[17]", "value": 0.241}, {"measurement": "Ratio", "setting": "[18]", "value": 3.304}, {"measurement": "Activity", "setting": "[19]", "value": 91.73, "unit": "U/L"}, {"measurement": "Ratio", "setting": "[20]", "value": 0.22}, {"measurement": "Activity", "setting": "[21]", "value": 100.97, "unit": "U/L"}, {"measurement": "fold change (FC)", "setting": "Mus musculus", "value": 2.6}, {"measurement": "Ratio", "setting": "[22]", "value": 3.237}, {"measurement": "half-life", "setting": "[23]", "value": 1160, "unit": "min"}, {"measurement": "AUC(0-t) at 24 h", "setting": "[24]", "value": 19100, "unit": "ng·h/mL"}, {"measurement": "Activity", "setting": "[25]", "value": 76.54, "unit": "mg/dL"}, {"measurement": "Activity", "setting": "[26]", "value": 82.17, "unit": "mg/dL"}, {"measurement": "Ratio", "setting": "[27]", "value": 0.809}, {"measurement": "Ratio", "setting": "[28]", "value": 0.196}, {"measurement": "Activity", "setting": "[29]", "value": "Non-Toxic"}, {"measurement": "Ratio", "setting": "[30]", "value": 3.172}]}]}
